Experiment [1] is described as follows: Inhibition of HDAC class 2a in human L3.6pl cells using TFA-lysine as fluorogenic substrate by fluorescence microplate reader assay. Format: cell-based.
A further experiment concerns the target T1, Histone deacetylase 8 (Homo sapiens, UniProt Q9BY41).
T1 sequence (Q9BY41 whole entry): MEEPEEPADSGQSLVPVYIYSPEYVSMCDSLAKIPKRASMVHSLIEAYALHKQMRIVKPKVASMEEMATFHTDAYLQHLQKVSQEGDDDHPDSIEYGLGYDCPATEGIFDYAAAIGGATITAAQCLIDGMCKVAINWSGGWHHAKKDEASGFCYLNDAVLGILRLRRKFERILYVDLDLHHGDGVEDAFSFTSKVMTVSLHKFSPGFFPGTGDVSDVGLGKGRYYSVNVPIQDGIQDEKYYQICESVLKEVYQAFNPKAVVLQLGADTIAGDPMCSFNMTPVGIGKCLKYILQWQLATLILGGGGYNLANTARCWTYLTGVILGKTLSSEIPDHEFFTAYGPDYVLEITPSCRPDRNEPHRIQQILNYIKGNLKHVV
The experiment is described as follows: Inhibition of recombinant human HDAC8 using fluorogenic substrate by fluorescence microplate reader assay. In short, it runs like this:
(§1)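 Recombinant human HDAC isoforms were tested at 9 inhibitor dilutions in commercial fluorogenic enzyme kits, per the manufacturer's protocol. For class IIa enzymes, deacetylation of a TFA-lysine substrate lets trypsin release a fluorophore, read on a microplate reader. IC50 came from a nonlinear fit of % HDAC activity inhibition against compound concentration.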

Experiment [2] concerns the target T2, Class 1 histone deacetylase (Homo sapiens, UniProt Q13547+O15379+Q92769+Q9BY41). The experiment is described as follows: Inhibition of HDAC class 1 in human PANC-1 cells using TFA-lysine as fluorogenic substrate by fluorescence microplate reader assay. Type of experiment: cell-based.
A further experiment has as its target Histone deacetylase 5 (Homo sapiens, UniProt Q9UQL6). The experiment is described as follows: Inhibition of recombinant human HDAC5 using fluorogenic substrate by fluorescence microplate reader assay. In short, it runs like this:
as §1

For a further experiment, the target named is T3, Histone deacetylase 11 (Homo sapiens, UniProt Q96DB2).
T3 sequence (Q96DB2 whole entry): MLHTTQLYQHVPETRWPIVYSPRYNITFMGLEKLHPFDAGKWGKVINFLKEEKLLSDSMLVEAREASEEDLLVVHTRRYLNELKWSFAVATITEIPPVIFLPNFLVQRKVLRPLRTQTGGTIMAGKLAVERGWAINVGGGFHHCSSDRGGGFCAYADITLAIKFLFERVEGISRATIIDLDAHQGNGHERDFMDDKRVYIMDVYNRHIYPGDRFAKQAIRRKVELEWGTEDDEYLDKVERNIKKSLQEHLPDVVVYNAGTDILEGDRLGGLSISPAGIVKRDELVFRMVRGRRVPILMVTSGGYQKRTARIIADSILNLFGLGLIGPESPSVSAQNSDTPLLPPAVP
The experiment is described as follows: Inhibition of recombinant human HDAC11 using fluorogenic substrate by fluorescence microplate reader assay. The essentials: as §1

In experiment [3] the target is T2, Class 1 histone deacetylase. The experiment is described as follows: Inhibition of HDAC class 1 in human HT-29 cells using […] as fluorogenic substrate by fluorescence microplate reader assay. Type of experiment: cell-based. The essentials:
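HT-29 cells were plated at 200,000 cells/well in RPMI without phenol red with 0.1% FBS, with 100 µM Boc-Lys-TFA for class IIa or 200 µM Boc-Lys-Ac for class I/IIb. Compounds ran as an 11-point curve (5% final DMSO), with 5 µM trichostatin A as the positive control. Incubation was 3 h at 37 °C, then trypsin developer with Tween 80 for 1 h to lyse cells and release fluorophore.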

Experiment [4] can be described thus: Inhibition of HDAC class 2b in human PANC-1 cells using TFA-lysine as fluorogenic substrate by fluorescence microplate reader assay. Format: cell-based.
The target of another experiment is Histone deacetylase 9 (Homo sapiens, UniProt Q9UKV0). Kind of experiment: Inhibition of recombinant human HDAC9 using fluorogenic substrate by fluorescence microplate reader assay. In short, it runs like this:
as §1

Experiment [5] deals with T2, Class 1 histone deacetylase. Kind of experiment: Inhibition of HDAC class 1 in human HT-29 cells using Boc-Lys-Ac as substrate incubated for 3 hrs by microplate reader assay. Format: cell-based.
In a further experiment the target is Histone deacetylase 4 (Homo sapiens, UniProt P56524). The experiment is described as follows: Inhibition of recombinant human HDAC4 using fluorogenic substrate by fluorescence microplate reader assay. In short, it runs like this: as §1
Sequence of Histone deacetylase 4 (P56524 whole entry): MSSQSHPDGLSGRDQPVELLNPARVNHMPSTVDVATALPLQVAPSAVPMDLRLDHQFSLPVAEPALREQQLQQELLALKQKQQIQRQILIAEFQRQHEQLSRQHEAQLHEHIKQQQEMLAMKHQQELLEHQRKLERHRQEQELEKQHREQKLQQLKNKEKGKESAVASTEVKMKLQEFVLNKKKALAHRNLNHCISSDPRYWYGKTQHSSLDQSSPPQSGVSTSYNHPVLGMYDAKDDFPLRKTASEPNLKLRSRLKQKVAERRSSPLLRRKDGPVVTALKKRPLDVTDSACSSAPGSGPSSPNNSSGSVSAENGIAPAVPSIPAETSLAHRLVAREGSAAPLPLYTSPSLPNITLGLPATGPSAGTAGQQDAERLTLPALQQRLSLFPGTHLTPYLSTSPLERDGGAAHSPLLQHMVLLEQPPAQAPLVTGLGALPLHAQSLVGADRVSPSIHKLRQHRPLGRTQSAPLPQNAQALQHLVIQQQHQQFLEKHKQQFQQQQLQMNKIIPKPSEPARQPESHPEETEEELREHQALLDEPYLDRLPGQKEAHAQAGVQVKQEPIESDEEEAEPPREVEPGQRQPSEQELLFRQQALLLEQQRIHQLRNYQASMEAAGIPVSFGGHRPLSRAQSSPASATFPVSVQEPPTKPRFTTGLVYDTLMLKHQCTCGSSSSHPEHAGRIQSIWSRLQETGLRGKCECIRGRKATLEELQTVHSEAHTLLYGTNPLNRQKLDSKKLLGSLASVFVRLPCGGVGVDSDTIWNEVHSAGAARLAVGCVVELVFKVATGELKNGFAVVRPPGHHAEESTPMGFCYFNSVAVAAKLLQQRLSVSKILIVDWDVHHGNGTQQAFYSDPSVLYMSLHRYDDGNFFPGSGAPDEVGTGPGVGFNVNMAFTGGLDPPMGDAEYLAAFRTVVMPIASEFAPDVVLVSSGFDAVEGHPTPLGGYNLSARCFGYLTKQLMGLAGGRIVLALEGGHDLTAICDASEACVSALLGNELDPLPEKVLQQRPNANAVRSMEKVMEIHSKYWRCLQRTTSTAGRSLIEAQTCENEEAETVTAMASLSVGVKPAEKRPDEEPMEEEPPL

A value given as a limit tells only on which side of the number the result lay.

Sequence of Histone deacetylase 9 (Q9UKV0 whole entry): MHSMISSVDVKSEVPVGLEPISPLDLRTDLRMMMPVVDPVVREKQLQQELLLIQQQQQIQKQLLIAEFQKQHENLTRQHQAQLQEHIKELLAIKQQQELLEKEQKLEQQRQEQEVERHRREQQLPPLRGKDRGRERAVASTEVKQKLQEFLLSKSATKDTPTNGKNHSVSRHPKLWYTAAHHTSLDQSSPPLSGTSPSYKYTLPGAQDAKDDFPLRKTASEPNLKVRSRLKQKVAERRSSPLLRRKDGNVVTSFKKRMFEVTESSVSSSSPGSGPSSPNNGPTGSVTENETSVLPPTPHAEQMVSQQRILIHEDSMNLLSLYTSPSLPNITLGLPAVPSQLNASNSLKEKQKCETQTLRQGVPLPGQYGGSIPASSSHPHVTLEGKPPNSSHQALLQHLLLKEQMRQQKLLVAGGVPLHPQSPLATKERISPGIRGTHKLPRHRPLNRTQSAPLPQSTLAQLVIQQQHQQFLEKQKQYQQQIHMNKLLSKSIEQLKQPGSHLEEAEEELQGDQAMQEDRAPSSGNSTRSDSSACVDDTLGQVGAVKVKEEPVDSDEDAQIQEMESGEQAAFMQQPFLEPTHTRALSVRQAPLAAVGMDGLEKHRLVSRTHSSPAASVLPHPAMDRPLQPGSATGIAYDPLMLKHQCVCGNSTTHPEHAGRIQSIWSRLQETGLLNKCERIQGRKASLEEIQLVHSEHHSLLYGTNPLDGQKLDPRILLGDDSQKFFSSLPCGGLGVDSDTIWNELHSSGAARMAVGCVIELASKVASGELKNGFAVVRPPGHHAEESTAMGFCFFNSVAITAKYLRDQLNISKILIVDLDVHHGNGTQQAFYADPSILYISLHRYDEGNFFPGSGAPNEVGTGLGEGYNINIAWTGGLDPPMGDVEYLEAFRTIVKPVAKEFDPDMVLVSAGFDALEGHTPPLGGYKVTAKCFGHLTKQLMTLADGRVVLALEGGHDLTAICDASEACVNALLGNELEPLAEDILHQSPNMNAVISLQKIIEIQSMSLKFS
Sequence of Histone deacetylase 5 (Q9UQL6 whole entry): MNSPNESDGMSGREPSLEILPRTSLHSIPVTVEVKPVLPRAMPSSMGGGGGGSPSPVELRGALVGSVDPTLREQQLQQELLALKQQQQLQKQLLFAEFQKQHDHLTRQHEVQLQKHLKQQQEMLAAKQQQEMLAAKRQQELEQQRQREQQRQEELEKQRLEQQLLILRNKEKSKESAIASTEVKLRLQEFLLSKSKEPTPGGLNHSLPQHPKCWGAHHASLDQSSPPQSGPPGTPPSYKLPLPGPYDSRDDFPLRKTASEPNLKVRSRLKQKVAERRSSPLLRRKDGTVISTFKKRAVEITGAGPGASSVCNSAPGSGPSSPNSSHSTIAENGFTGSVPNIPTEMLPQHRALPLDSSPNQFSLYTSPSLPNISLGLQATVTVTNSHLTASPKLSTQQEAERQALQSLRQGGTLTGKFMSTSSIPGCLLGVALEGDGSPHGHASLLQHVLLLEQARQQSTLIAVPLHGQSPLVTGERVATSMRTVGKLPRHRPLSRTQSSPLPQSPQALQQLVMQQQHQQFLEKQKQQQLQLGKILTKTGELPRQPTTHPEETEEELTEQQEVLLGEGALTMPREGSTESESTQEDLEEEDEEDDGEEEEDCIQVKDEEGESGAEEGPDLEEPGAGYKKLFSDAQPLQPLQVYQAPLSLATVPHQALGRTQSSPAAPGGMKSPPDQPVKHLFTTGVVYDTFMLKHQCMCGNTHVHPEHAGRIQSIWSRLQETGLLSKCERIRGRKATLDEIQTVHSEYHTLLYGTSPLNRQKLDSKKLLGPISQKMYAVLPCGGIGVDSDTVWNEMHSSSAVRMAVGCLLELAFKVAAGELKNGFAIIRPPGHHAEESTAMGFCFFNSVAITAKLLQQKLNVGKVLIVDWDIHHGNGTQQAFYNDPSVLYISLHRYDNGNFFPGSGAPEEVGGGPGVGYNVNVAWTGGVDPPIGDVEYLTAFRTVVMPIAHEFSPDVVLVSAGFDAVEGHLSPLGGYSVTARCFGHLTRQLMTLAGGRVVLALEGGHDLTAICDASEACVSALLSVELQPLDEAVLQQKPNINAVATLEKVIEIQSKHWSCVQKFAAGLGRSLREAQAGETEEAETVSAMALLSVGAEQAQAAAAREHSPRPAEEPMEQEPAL

As to `CC(C)(CNC(=O)c1cccc(-c2noc(C(F)(F)F)n2)c1)c1coc(-c2ccccc2)n1`, the IC50 (usually the concentration needed to halve the response being measured) is 893 nM in experiment [1]; more than 5000 nM on Histone deacetylase 8; more than 5000 nM in [2]; 148 nM at Histone deacetylase 5; more than 5000 nM at Histone deacetylase 11; more than 5000 nM in [3]. For the same compound, the IC50 is more than 5000 nM in experiment [4], 2.4 nM on Histone deacetylase 9, more than 50000 nM in [5] and 128 nM at Histone deacetylase 4.

Values taken from ChEMBL document CHEMBL5154665, “Design, synthesis, biochemical evaluation, radiolabeling and in vivo imaging with high affinity class-IIa histone deacetylase inhibitor for molecular imaging and targeted therapy” (Eur J Med Chem, 2022).
